# Assay outcomes as filed in PubChem.
# Most compounds without a hit are left out; they make up all but 1.9% or so of the library.
# M5 antag = antagonists of human muscarinic M5 receptor (CHRM5) | inhibition, % at 3 µM | P08912 | CHO-hM5 cells, Fluo-8 calcium fluorescence, ACh EC80 | AID 624040 | actives 0.59% (n = 360,000);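 active means inhibition above a per-plate cutoff, the mean of that plate's test compounds plus 3 SD, cut at about 27% in these data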;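 further: 0% = acetylcholine EC80 with DMSO and 100% = DMSO without agonist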
# CHRM4 agonist = agonists of human muscarinic M4 receptor (CHRM4); CHO-K1 hM4/Gqi5, Fluo-8 calcium fluorescence; vehicle 0%, full acetylcholine response 100%; activation, % at 3 µM; actives 0.14% (n = 360,000); AID 624127;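 active means activation above the run mean over all test wells plus 3 SD, cut at about 32% in these data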;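 further: peak over basal fluorescence ratio per well then scaled between controls; 0% = DMSO wells and 100% = acetylcholine at EC100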
# CHRM5 PAM = positive allosteric modulators of human muscarinic M5 receptor; CHO-K1 hM5, Fluo-8 calcium, ACh EC20 PAM; 0% = ACh EC20, 100% = ACh EC100; activation, % at 3 µM; actives 0.3% (n = 360,000); AID 624038;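 active means activation above the run cutoff, the mean activation of all test compounds plus 3 SD, cut at about 18% in these data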
#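 Assay system: CHO-K1 hM5 cells / Incubation: Fluo-8 loading 80 min at 37 °C plus 30 min room temperature / Technique: Fluo-8 calcium dye fluorescence, kinetic read / Repeats: single replicate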
# CHRM5 agonist = CHRM5 agonism in calcium assay | actives 0.19% (n = 360,000) | activation, % at 3 µM | CHO-K1 hM5 cells, Fluo-8 calcium fluorescence; 0% DMSO wells, 100% maximal acetylcholine response;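 active means activation above the run's mean over test compounds plus 3 SD, cut at about 23% in these data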;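 further: signal is peak over basal fluorescence ratio across the kinetic read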
# M4 PAM = positive allosteric modulators of human muscarinic M4 receptor; actives 0.4% (n = 360,000); CHO-K1 hM4/Gqi5, Fluo-8 calcium fluorescence, ACh EC20; 0% = ACh EC20, 100% = maximal ACh; activation, % at 3 µM;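 active means activation above its plate's cutoff, the mean activation of sample wells plus 3 SD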
# CHRM4 antagonist = CHRM4 antagonism in calcium assay; P08173; CHO-hM4 cells, ACh EC80, Fluo-8 calcium fluorescence; inhibition, % at 3 µM; actives 0.73% (n = 360,000); AID 624125;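 active means inhibition above its plate's cutoff, the mean inhibition of sample wells plus 3 SD, cut at about 27% in these data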;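 further: 0% = acetylcholine EC80 with DMSO and 100% = DMSO without agonist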
# Starred values were filed as active, the others as inactive.
SMILES,M5 antag,CHRM4 agonist,CHRM5 PAM,CHRM5 agonist,M4 PAM,CHRM4 antagonist
Cc1nn(Cc2ccc(Cl)cc2Cl)c(Cl)c1C(=O)O,-14,2,11,4,21*,-12
O=c1oc2ccccc2c(O)c1[C@H]1c2ccc(O)cc2Oc2c1c(=O)oc1ccccc21,17,1,-5,1,5,-5
CCN1/C(=C\C=C\C2=[N+](CC)c3ccccc3C2(C)C)C(C)(C)c2ccccc21,94*,252*,-52,302*,-20,92*
S=C1NCCN1,-1,1,-5,0,-11,30*
COc1ccc2nc(-c3ccc(CN4CCC(n5c(=O)[nH]c6ccccc65)CC4)cc3)c(-c3ccccc3)nc2c1,18,10,-20,21,-9,12
CC(C)C(=O)c1cn(Cc2ccccc2C#N)c2ccccc12,2,0,4,-4,0,-1
Clc1ccccc1CNC1CN2CCC1CC2 (stereo unspecified),32*,0,-18,-8,-10,17
CC(C)(O)/C=C/C(=O)C(C)(O)C1C(O)CC2(C)C3CC=C4C(C=C(O)C(=O)C4(C)C)C3(C)C(=O)CC12C (stereo unspecified),-6,1,19*,4,14,-22
Cc1cc(N(CCCl)CCCl)ccc1/C=N/N=C(\N)c1cnccn1,8,4,-7,-5,-9,-10
Nc1ccc2ccc3cccc[n+]3c2c1,-3,22,-3,27*,-9,19
COCCO[C@H]1CC[C@@]2(C)C(=CCC3C2CC[C@@]2(C)C3CC[C@]2(C)O)C1 (stereo partly specified),3,8,-12,-1,-7,-19
COC(=O)C1=C(c2ccc(F)cc2OCc2ccccc2)C[C@@H]2CC[C@H]1N2C(=O)NCc1ccc(Br)cc1,13,3,-15,2,-6,4
COC(=O)C1=C(c2ccc(S(C)(=O)=O)cc2)C[C@@H]2CC[C@H]1N2C,-3,2,5,3,1,-9
C[N+]1(C)C2CC[C@H]1CC(OC(=O)C(CO)c1ccccc1)C2 (stereo partly specified),99*,0,-18,-1,-18,99*
CCN(CC)c1ccc(/C=C2\C(=O)NC(=S)N(c3ccc(OC)cc3OC)C2=O)o1,3,17,-11,34*,-5,10
O=C1NC(=O)N(c2cccc(Cl)c2)C(=O)/C1=C\c1ccc(Sc2nc3ccccc3[nH]2)o1,18,25,-24,36*,-7,6
O=C(COc1ccc(Cl)cc1)NCCc1cnc[nH]1,10,0,-2,-6,9,-13
c1ccc(C(c2ccccc2)c2ccncc2)cc1,37*,5,-38,-11,-16,42*
O=C(c1ccc(Cl)cc1)C1CCCN(Cc2ccc3ncccc3c2)C1 (stereo unspecified),14,8,-30,-12,-22,28*
c1ccc(C2CN3CCC2CC3)cc1 (stereo unspecified),6,0,-18,-18,-13,11
CCOC(=O)C1(CCc2ccccc2)CCN(Cc2cccc3cnccc23)CC1,81*,1,-20,-10,-22,11
CCOC(=O)C1(CCOc2ccccc2)CCN(C(C)CSC)CC1 (stereo unspecified),13,2,-16,-8,-11,7
Cc1ccc2nc(-c3ccc(CN4CCC(n5c(=O)[nH]c6ccccc65)CC4)cc3)c(-c3ccccc3)nc2c1,11,12,-16,27*,-5,11
COc1ccc(CC2(CCc3ccncc3)C(=O)NC(=O)NC2=O)cc1OC,-7,1,8,2,9,-10
COC(=O)C1=C(c2ccc(S(C)(=O)=O)cc2)C[C@@H]2CC[C@H]1N2C(=O)N1CCC(C)CC1,2,0,8,-2,-1,6
